Consider 41 compounds from ChEMBL document CHEMBL1121810, “Antihypertensive activity of 6-arylpyrido[2,3-d]pyrimidin-7-amine derivatives” (1981).

Common to all, as to assay type: functional
Common to all, as to conditions: route oral

Assay [1] relates to Rattus norvegicus. The experiment in a line: Effect on heart rate of spontaneously hypertensive rats, 24 hr after peroral administration at 50 mg/kg. The procedure, abridged:
(§1)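 Heart rate was derived from the pulsatile arterial pressure signal in conscious catheterized male SHR (22-24 weeks, 250-350 g), with continuous monitoring sampled 3 min per 30 min. Drug was given by gavage as a 4% gum acacia suspension at 2 mL/kg, dose as free base, to groups of 3-4 rats with mean pressure >150 mmHg. Individual 30-min means were compared with pretreatment values.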

Assay [2] deals with Rattus norvegicus. The experiment in a line: Effect on heart rate of spontaneously hypertensive rats, 2 hr after peroral administration at 50 mg/kg. In short, it runs like this:
as §1

For assay [3], the system named is Rattus norvegicus. In words: Effect on heart rate of spontaneously hypertensive rats, 10 hr after peroral administration at 50 mg/kg. The procedure, abridged:
as §1

Assay [4] deals with Rattus norvegicus. In words: Effect on heart rate of spontaneously hypertensive rats, 24 hr after peroral administration of 10 mg/kg of compound. The procedure, abridged: as §1
The subject of assay [5] is Rattus norvegicus. In words: Maximum percent decrease in heart rate of spontaneously hypertensive rats, 6 hours after peroral administration of 50 mg/kg of compound. In short, it runs like this:
(§2)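 Conscious male SHR (Kyoto-Wistar origin, 22-24 weeks, 250-350 g; mean BP >150 mmHg, pulse pressure >25 mmHg) with indwelling catheters, ~0.8 mL heparinized saline/day. Dosed by gavage as a 4% gum acacia suspension, 2 mL/kg, free-base doses, 3-4 rats per group. Heart rate was derived from the pulsatile pressure signal, sampled 3 min every 30 min, and 30-min means were compared with pretreatment values.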

For assay [6], the system named is Rattus norvegicus. The experiment in a line: Effect on heart rate of spontaneously hypertensive rats, 2 hr after peroral administration of 10 mg/kg of compound. The procedure, abridged: as §1
The subject of assay [7] is Rattus norvegicus. The experiment in a line: Effect on heart rate of spontaneously hypertensive rats, 10 hr after peroral administration of 10 mg/kg of compound. In short, it runs like this:
as §1

Assay [8] relates to Rattus norvegicus. The experiment in a line: Maximum percent decrease in heart rate of spontaneously hypertensive rats, 8 hours after peroral administration of 50 mg/kg of compound. In short, it runs like this: as §2
Assay [9] has as its system Rattus norvegicus. In words: Maximum percent decrease in heart rate of spontaneously hypertensive rats, 10 hours after peroral administration of 50 mg/kg of compound. In short, it runs like this: as §1
In assay [10] the test system is Rattus norvegicus. In words: Effect on heart rate of spontaneously hypertensive rats, 18 hr after peroral administration of 50 mg/kg of compound. The procedure, abridged:
as §1

The subject of assay [11] is Rattus norvegicus. In words: Blood pressure rating in spontaneously hypertensive rats, 10 hr after peroral administration of 50 mg/kg of compound. In short, it runs like this:
(§3)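 Conscious male SHR (Kyoto-Wistar origin, 22-24 weeks, 250-350 g) with indwelling catheters, given about 160 units heparin/day in saline. Only rats with mean blood pressure >150 mmHg and pulse pressure >25 mmHg were used, in groups of 3-4. Dosing was oral gavage at 2 mL/kg in 4% gum acacia suspension, as free base. Pressure was sampled 3 min of every 30 min, and 30-min means were compared with pretreatment values.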

Assay [12] deals with Rattus norvegicus. The experiment in a line: Blood pressure rating in spontaneously hypertensive rats, 24 hr after peroral administration of 50 mg/kg of compound. In short, it runs like this: as §3
In assay [13] the test system is Rattus norvegicus. The experiment in a line: Blood pressure rating in spontaneously hypertensive rats, 2 hr after peroral administration of 50 mg/kg of compound. In short, it runs like this: as §3
Assay [14] deals with Rattus norvegicus. The experiment in a line: Maximum percent decrease in heart rate of spontaneously hypertensive rats, 2 hours after peroral administration of 50 mg/kg of compound. The procedure, abridged:
as §1

Assay [15] has as its system Rattus norvegicus. The experiment in a line: Maximum percent decrease in heart rate of spontaneously hypertensive rats, 5 hours after peroral administration of 50 mg/kg of compound. In short, it runs like this:
as §2

The test system of assay [16] is Rattus norvegicus. In words: Max effect on heart rate of spontaneously hypertensive rats, 3-5 hr after peroral administration of 10 mg/kg of compound. The procedure, abridged: as §1
Assay [17] has as its system Rattus norvegicus. In words: Effect on heart rate of spontaneously hypertensive rats, 24 hr after peroral administration of 3 mg/kg of compound. The procedure, abridged: as §1
For assay [18], the system named is Rattus norvegicus. The experiment in a line: Effect on heart rate of spontaneously hypertensive rats, 2 hr after peroral administration of 3 mg/kg of compound. In short, it runs like this:
as §1

For the compound `Cc1ncc2cc(-c3ccccc3C(F)(F)F)c(N)nc2n1`, the Activity rating in the assay on Rattus norvegicus [1], with Rattus norvegicus [2] and in the assay on Rattus norvegicus [3] was 0 each time.

`Cc1ncnc2nc(N)c(-c3c(Cl)cccc3Cl)cc12`: the Activity rating in the assay with Rattus norvegicus [4] worked out at 0; in the assay on Rattus norvegicus [2], 2; with Rattus norvegicus [6] it was 0; in the assay with Rattus norvegicus [3], 2; in the assay with Rattus norvegicus [7], 0. The compound further gave a Decrease in the assay with Rattus norvegicus [5] of 26%.

Consider `Nc1nc2nc(C(F)(F)F)ncc2cc1-c1c(Cl)cccc1Cl`, for which the Activity rating in the assay with Rattus norvegicus [1], in the assay with Rattus norvegicus [2] and in the assay with Rattus norvegicus [3] was 0 throughout.

For `Cc1ncc2cc(-c3ccc(Cl)cc3Cl)c(N)nc2n1`, the Activity rating is listed as 1 in the assay on Rattus norvegicus [1], 0 with Rattus norvegicus [2] and 1 in the assay with Rattus norvegicus [3]. Also, the Decrease in the assay with Rattus norvegicus [8] came to 13%.

As to `Cc1ncc2cc(-c3cccc(Cl)c3Cl)c(N)nc2n1`, the Activity rating in the assay on Rattus norvegicus [1], in the assay with Rattus norvegicus [2] and with Rattus norvegicus [3] was 0 each time.

For `Cc1ncc2cc(-c3ccccc3I)c(N)nc2n1`, the Activity rating in the assay with Rattus norvegicus [1], in the assay with Rattus norvegicus [2] and in the assay on Rattus norvegicus [3] was 0 throughout.

`Cc1cccc(Cl)c1-c1cc2cncnc2nc1N` registered a Decrease in the assay with Rattus norvegicus [9] of 21%. The Activity rating with Rattus norvegicus [2] turned out to be 1; with Rattus norvegicus [10] it was 1; with Rattus norvegicus [3], 2.

Consider `Cc1nc(N)c2cc(-c3c(Cl)cccc3Cl)c(N)nc2n1`, for which the Activity rating in the assay with Rattus norvegicus [1], in the assay with Rattus norvegicus [2] and in the assay with Rattus norvegicus [3] was 0 throughout.

With `Nc1nc2ncncc2cc1-c1ccccc1`, the Activity rating with Rattus norvegicus [1], in the assay with Rattus norvegicus [2] and in the assay on Rattus norvegicus [3] was 0 in each case.

As for `CCOc1nc(C)nc2nc(N)c(-c3c(Cl)cccc3Cl)cc12`, the Activity rating with Rattus norvegicus [11], with Rattus norvegicus [12] and in the assay on Rattus norvegicus [13] was 0 in each case.

With `Cc1ncc2cc(-c3ccc([N+](=O)[O-])cc3)c(N)nc2n1`, the Activity rating in the assay on Rattus norvegicus [11], in the assay on Rattus norvegicus [12] and in the assay with Rattus norvegicus [13] was 0 in each case.

For `Cc1ccccc1-c1cc2cncnc2nc1N`, the Activity rating with Rattus norvegicus [4] is 0; in the assay on Rattus norvegicus [1], 0; in the assay with Rattus norvegicus [2], 1; in the assay on Rattus norvegicus [6], 0; with Rattus norvegicus [3], 1; in the assay on Rattus norvegicus [7], 0. The compound further showed a Decrease in the assay on Rattus norvegicus [14] of 18%.

Regarding `Cc1ncc2cc(-c3cccnc3)c(N)nc2n1`, the Activity rating in the assay on Rattus norvegicus [1], in the assay on Rattus norvegicus [2] and in the assay on Rattus norvegicus [3] was 0 in each case.

As to `Nc1nc2ncncc2cc1-c1ccccc1I`, the Activity rating is 1 in the assay with Rattus norvegicus [1], 0 in the assay with Rattus norvegicus [2] and 0 in the assay with Rattus norvegicus [3]. Besides, the Decrease with Rattus norvegicus [8] came out at 11%.

Consider `Cc1ncc2cc(-c3ccc(Cl)cc3)c(N)nc2n1`, for which the Activity rating in the assay on Rattus norvegicus [1], with Rattus norvegicus [2] and with Rattus norvegicus [3] was 0 each time.

As for `Cc1ncc2cc(-c3ccccc3)c(N)nc2n1`, the Activity rating in the assay with Rattus norvegicus [1], in the assay on Rattus norvegicus [2] and in the assay with Rattus norvegicus [3] was 0 in each case.

In the assay on Rattus norvegicus [5], `CCc1ncc2cc(-c3c(Cl)cccc3Cl)c(N)nc2n1` registered a Decrease of 15%. Besides, the Activity rating was determined as 0 with Rattus norvegicus [1], 0 in the assay with Rattus norvegicus [2] and 1 in the assay on Rattus norvegicus [3].

On to `Cc1ccccc1-c1cc2cnc(C3CC3)nc2nc1N`, for which the Activity rating in the assay on Rattus norvegicus [11], with Rattus norvegicus [12] and with Rattus norvegicus [13] was 0 each time.

`Cc1ncc2cc(-c3ccccc3F)c(N)nc2n1`: the Activity rating in the assay on Rattus norvegicus [1], in the assay on Rattus norvegicus [2] and with Rattus norvegicus [3] was 0 throughout.

On to `CCc1ncc2cc(-c3ccccc3C)c(N)nc2n1`, for which the Activity rating in the assay with Rattus norvegicus [1], in the assay with Rattus norvegicus [2] and in the assay with Rattus norvegicus [3] was 0 in each case.

The compound `Cc1ncc2cc(-c3c(C)cccc3Cl)c(N)nc2n1` registered a Decrease in the assay on Rattus norvegicus [15] of 30%. Moreover, the Activity rating with Rattus norvegicus [2] worked out at 1; in the assay on Rattus norvegicus [6], 2; in the assay on Rattus norvegicus [10], 2; in the assay on Rattus norvegicus [3], 2; in the assay on Rattus norvegicus [7] it was 2.

For the compound `Cc1nc(C)c2cc(-c3ccccc3C)c(N)nc2n1`, the Activity rating in the assay on Rattus norvegicus [1], in the assay with Rattus norvegicus [2] and in the assay with Rattus norvegicus [3] was 0 each time. Also, in the assay on Rattus norvegicus [8], the Decrease was 11%.

In the case of `Cc1cccc(-c2cc3cncnc3nc2N)c1C`, the Activity rating with Rattus norvegicus [1], in the assay with Rattus norvegicus [2] and in the assay with Rattus norvegicus [3] was 0 each time.

Turning to `CCc1ncc2cc(-c3ccccc3Cl)c(N)nc2n1`, the Activity rating with Rattus norvegicus [1], with Rattus norvegicus [2] and in the assay with Rattus norvegicus [3] was 0 each time.

`Cc1ncc2cc(-c3ccc(Cl)c(Cl)c3)c(N)nc2n1`: the Activity rating in the assay with Rattus norvegicus [2] and in the assay on Rattus norvegicus [3] was 0 throughout.

With `Cc1ncc2cc(-c3c(C)cccc3Br)c(N)nc2n1`, the results for the Activity rating in the assay with Rattus norvegicus [1], in the assay on Rattus norvegicus [2] and in the assay with Rattus norvegicus [3] were 0, 0 and 1, respectively. The compound further yielded a Decrease with Rattus norvegicus [15] of 18%.

In the case of `Cc1nc(C)c2cc(-c3c(Cl)cccc3Cl)c(N)nc2n1`, in the assay on Rattus norvegicus [5], the Decrease was 32%. Also, the results for the Activity rating with Rattus norvegicus [2], with Rattus norvegicus [10] and in the assay with Rattus norvegicus [3] were 2, 2 and 3, respectively.

In the case of `Nc1nc2nc(/C=C/c3ccccc3)ncc2cc1-c1c(Cl)cccc1Cl`, the Decrease in the assay on Rattus norvegicus [5] amounted to 13%. Also, the Activity rating in the assay on Rattus norvegicus [11] amounted to 1; with Rattus norvegicus [12], 0; with Rattus norvegicus [13], 0.

Turning to `Nc1nc2nc(C3CC3)ncc2cc1-c1c(Cl)cccc1Cl`, the Activity rating with Rattus norvegicus [11], with Rattus norvegicus [12] and in the assay on Rattus norvegicus [13] was 0 each time.

As for `Cc1ncc2cc(-c3cccc(Br)c3C)c(N)nc2n1`, the Activity rating in the assay with Rattus norvegicus [1], with Rattus norvegicus [2] and in the assay on Rattus norvegicus [3] was 0 throughout.

Consider `Cc1ncc2cc(-c3ccco3)c(N)nc2n1`, for which the Activity rating in the assay with Rattus norvegicus [11], with Rattus norvegicus [12] and in the assay on Rattus norvegicus [13] was 0 in each case.

As for `Nc1nc2nc(C3CC3)ncc2cc1-c1ccccc1Br`, the Activity rating with Rattus norvegicus [11], in the assay on Rattus norvegicus [12] and with Rattus norvegicus [13] was 0 in each case.

In the case of `Nc1nc2ncncc2cc1-c1cccnc1`, the Activity rating with Rattus norvegicus [1], in the assay on Rattus norvegicus [2] and with Rattus norvegicus [3] was 0 throughout.

Take `CCc1ccccc1-c1cc2cncnc2nc1N`: the Activity rating in the assay on Rattus norvegicus [1] turned out to be 0; in the assay on Rattus norvegicus [2], 3; with Rattus norvegicus [3] it was 0. Moreover, in the assay on Rattus norvegicus [14], the Decrease is 33%.

For the compound `CCc1ccccc1-c1cc2cnc(C)nc2nc1N`, the Activity rating in the assay on Rattus norvegicus [1], in the assay on Rattus norvegicus [2] and with Rattus norvegicus [3] was 0 in each case.

With `Cc1cc(C)c(-c2cc3cnc(C)nc3nc2N)c(C)c1`, the results for the Activity rating in the assay on Rattus norvegicus [1], with Rattus norvegicus [2] and with Rattus norvegicus [3] were 0, 1 and 0, respectively. Besides, the Decrease with Rattus norvegicus [14] is given as 18%.

In the case of `Nc1nc2ncncc2cc1-c1ccccc1C(F)(F)F`, the Activity rating in the assay on Rattus norvegicus [1], in the assay with Rattus norvegicus [2] and in the assay on Rattus norvegicus [3] was 0 in each case.

For the compound `Nc1nc2ncncc2cc1-c1ccccc1Br`, the Activity rating in the assay with Rattus norvegicus [16] worked out at 0; with Rattus norvegicus [2], 0; in the assay on Rattus norvegicus [10] it was 1; with Rattus norvegicus [3] it was 1. This compound returned a Decrease with Rattus norvegicus [15] of 16%.

Regarding `Cc1ncc2cc(-c3cccc(C)c3C)c(N)nc2n1`, the Activity rating in the assay on Rattus norvegicus [1], in the assay with Rattus norvegicus [2] and in the assay on Rattus norvegicus [3] was 0 each time.

For the compound `Cc1ncc2cc(-c3c(C)cccc3C)c(N)nc2n1`, the Activity rating in the assay on Rattus norvegicus [1], in the assay with Rattus norvegicus [2] and with Rattus norvegicus [3] was 0 throughout.

`Clc1cccc(Cl)c1NC1=NCCN1` [CLONIDINE]: the Activity rating came to 2 in the assay with Rattus norvegicus [17] and 0 in the assay on Rattus norvegicus [18].
